High-throughput results from PubChem.
A selection: hits, their analogues and other compounds. The true share with any hit is near 2.6%.
Calb FLC: C. albicans growth inhibition with fluconazole, primary screen, CaCi-2 strain, Alamar Blue fluorescence. 300,000 compounds, 0.57% hits. C. albicans CaCi-2 (fluconazole-resistant clinical isolate) + fluconazole, 48 h. growth inhibition, % (test concentration not listed). AID 1979, 2009;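 active = growth inhibition above about 58% in most replicates, limit read from the data, passing the limit was not always enough; inconclusive = exactly half the replicates above a set limit; inactive = most replicates below a set limit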;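 note: all wells also contain fluconazole at 8 µg/ml as a sub-toxic cotreatment; 0% = median of DMSO wells and 100% = median of geldanamycin control wells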
ASAP1 GAP inh: inhibitors of human ASAP1 ArfGAP activity, primary screen, biochemical, fluorescence polarization. Arf-GAP with SH3 domain, ANK repeat and PH domain-containing protein 1 (Homo sapiens), …. ASAP1-stimulated ARF1 GTP hydrolysis, GDP FP detection. 360,000 compounds, 0.19% hits. inhibition, % at 16.5 µM; in the data active = inhibition above about 25%;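 note: 0% = vehicle with enzyme and substrate and 100% = no enzyme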
Target sequence (Q9ULH1 325-724 limits assumed): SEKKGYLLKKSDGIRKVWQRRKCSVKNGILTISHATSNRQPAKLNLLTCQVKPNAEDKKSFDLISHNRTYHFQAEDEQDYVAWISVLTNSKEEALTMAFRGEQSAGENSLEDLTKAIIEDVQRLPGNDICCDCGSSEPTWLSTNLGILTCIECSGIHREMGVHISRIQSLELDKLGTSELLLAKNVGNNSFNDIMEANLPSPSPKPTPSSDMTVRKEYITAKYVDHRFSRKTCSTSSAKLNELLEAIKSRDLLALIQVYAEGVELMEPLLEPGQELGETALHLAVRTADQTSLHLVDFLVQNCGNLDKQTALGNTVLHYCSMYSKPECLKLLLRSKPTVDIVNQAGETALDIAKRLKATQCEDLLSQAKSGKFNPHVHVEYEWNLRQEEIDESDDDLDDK
ARFGAP1 inh: inhibitors of rat ARFGAP1 GAP activity, primary screen, biochemical, fluorescence polarization, GDP tracer; ADP-ribosylation factor GTPase-activating protein 1 (Rattus norvegicus), Q62848; Arfgap1-stimulated ARF1 GTP hydrolysis, GDP FP detection; inhibition, % at 16.5 µM; 360,000 compounds, 0.26% hits;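 active = inhibition above a per-plate limit, mean inhibition of low control wells plus 3 SD, cut at about 25% in these data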;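 note: 0% = DMSO wells with enzyme and 100% = wells lacking Arfgap1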
Target sequence (Q62848 1-136 limits assumed): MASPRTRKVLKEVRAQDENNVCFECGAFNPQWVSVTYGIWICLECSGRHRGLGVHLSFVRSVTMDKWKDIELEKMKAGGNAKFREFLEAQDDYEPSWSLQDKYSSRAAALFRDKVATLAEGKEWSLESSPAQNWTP
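Assay system: Rat Arfgap1 GAP domain (His6, aa 1-136), purified enzyme | Buffer or medium: HEPES 25 mM pH 7.5, NaCl 150 mM, MgCl2, DTT | Schedule: GTP hydrolysis reaction 2 h at 25 °C | Signal: FP of antibody-bound GDP Alexa 633 tracer, ex 620/em 688 nm | Measure: Percent inhibition of Arfgap1-stimulated GTP hydrolysis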
PHOSPHO1 block: PubChem AID 1565; Phosphoethanolamine/phosphocholine phosphatase (Homo sapiens), Q8TCT1; recombinant PHOSPHO1, absorbance phosphatase assay; inhibition, % at 13.3 µM; 290,000 compounds, 1.1% hits; in the data active = inhibition above about 60%
IMP-1 inh: IMP-1 metallo-beta-lactamase inhibitors, primary screen, biochemical, epi-absorbance readout, Pseudomonas aeruginosa enzyme | metallo-beta-lactamase IMP-1 (Pseudomonas aeruginosa) | purified IMP-1, nitrocefin hydrolysis, epi-absorbance fluorescence | inhibition, % at 5.6 µM | 290,000 compounds, 0.45% hits | AID 1556, 2009;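 active = inhibition above the mean plus 3 SD of all compounds in the same screening run, cut at about 4.5% in these data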;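 note: 0% = IMP-1 with DMSO and 100% = DMSO wells lacking enzyme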
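Assay system: purified recombinant IMP-1 beta-lactamase. Input: IMP-1 0.2 nM before substrate addition. Buffer or medium: Zinc- and detergent-supplemented HEPES buffer, pH 7.1. Schedule: 25 °C, 15 min preincubation, 25 min reaction. Signal: Epi-absorbance fluorescence, 480 nm excitation, 530 nm emission. Evaluation: percent inhibition from optical density relative to buffer-blank wells.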
VIM-2 inhibitor: VIM-2 metallo-beta-lactamase inhibitors, primary screen, biochemical, epi-absorbance readout, Pseudomonas aeruginosa enzyme; purified VIM-2, nitrocefin hydrolysis, epi-absorbance fluorescence; inhibition, % at 5.6 µM; 290,000 compounds, 0.89% hits;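 active = inhibition above the mean of all tested compounds plus 3 SD, cutoff set per screening run, cut at about 7.5% in these data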;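 note: red hydrolysis product quenches plate fluorescence so inhibitors raise well fluorescence; 0% = enzyme with DMSO and 100% = DMSO without enzyme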
* = called active by the depositor; ? = inconclusive; nt = no result shown.

SMILES	Calb FLC	ASAP1 GAP inh	ARFGAP1 inh	PHOSPHO1 block	IMP-1 inh	VIM-2 inhibitor
COCCn1c(-c2ccc(Cl)cc2)cnc1SCC(=O)NCc1cccs1	nt	-7	11	74*	-5	-3
CN(C)S(=O)(=O)Oc1cccc(C(=O)Nc2cccc(Cl)c2)c1	108*	3	4	34	-1	-1
CCOC(=O)c1cnc(SCC(=O)Nc2cc(OC)cc(OC)c2)nc1N	10	-12	4	0	0	-2
Cc1csc2nc(CSc3nc4ccccc4o3)cn12	nt	2	8	61*	3	-1
COC(=O)[C@]12C[C@H](CC(=O)NCc3cccc4ccccc34)C(=O)N(CCC3=CCCCC3)C1=C[C@H](COCc1ccccc1)O[C@@H]2C	nt	-1	4	nt	nt	nt
COc1ccc(C2N(Cc3ccccc3)CCN2Cc2ccccc2)cc1[N+](=O)[O-]	12	-1	1	60*	-4	-1
CC(=O)C1=C(C)NC(SCC(=O)c2cc(Cl)ccc2Cl)=C(C#N)C1c1ccco1 (stereo unspecified)	-7	-3	9	78*	-4	-1
CCOC(=O)C1(Cc2cccc(Cl)c2)CCCN(C(=O)c2ccoc2C)C1 (stereo unspecified)	-17	-8	9	61*	1	1
CCc1ccc(-n2cc(-c3ccc(F)cc3)[n+]3c2SCCC3)cc1	33	-9	-2	7	-3	2
Nc1cn(C2OC(CO)C(O)C2O)c(=O)[nH]c1=O (stereo unspecified)	-3	-2	-5	-26	6.3*	-1
F[B-](F)(F)COCc1ccccc1C#Cc1ccccc1	nt	3	-2	nt	nt	nt
O=C(CCS(=O)(=O)c1ccccc1)Nc1ncc([N+](=O)[O-])s1	99*	-14	-14	24	-4	-3
COC(=O)[C@]12CCCCC=C1N(Cc1cccc3ccccc13)C(=O)[C@H](CC(=O)N1CCN(C(=O)C3CC3)CC1)C2	nt	-7	-4	nt	nt	nt
Cc1nnc(SCC(=O)Nc2ccc3c(c2)OCCO3)n1N	-4	1	-4	26	1	-5
CN(C(=O)CSc1n[nH]c(N)n1)C1CCCCC1	nt	-3	23	nt	nt	nt
O=C(C[n+]1ccccc1)N/N=C/c1ccc(Cl)cc1	nt	2	1	nt	nt	nt
CN(C)c1cccc2c(S(=O)(=O)NCC3CCN(C(=O)C(=O)c4cc5ccccc5o4)CC3)cccc12	nt	6	-1	nt	nt	nt
CCOc1ccc2c(c1)c1nc3ccccc3nc1n2C	0	0	-7	2	0	8.4*
C=CCN=C1NC(c2cccc(C(F)(F)F)c2)C(C(=O)OC)=C(C)N1Cc1ccccc1C(F)(F)F (stereo unspecified)	nt	3	5	nt	nt	nt
COc1ccc(-c2cc(C3CCN(Cc4cccc(C(F)(F)F)c4)CC3)[nH]n2)cc1	70*	8	8	20	-1	-1
COC(=O)c1cc(S(=O)(=O)NCC2CCN(C(=O)C(=O)c3cc4ccccc4o3)CC2)cs1	nt	-2	-6	nt	nt	nt
Brc1ccc2nc(C3CCCCC3)c(Cc3ccsc3)n2c1	nt	-8	-3	nt	nt	nt
O=C(COc1ccc(/C=N/NC(=O)c2ccncc2)cc1)Nc1ccccc1	0	3	-3	24	-2	-1
Cc1occc1C(=O)NNC(=S)Nc1cccc([N+](=O)[O-])c1	-7	-6	21	88*	-3	-3
O=C(NNC(=O)c1cc(-c2ccncc2)nc2ccccc12)c1ccccc1O	86*	-1	12	nt	nt	nt
SMILES	Calb FLC	ASAP1 GAP inh	ARFGAP1 inh	PHOSPHO1 block	IMP-1 inh	VIM-2 inhibitor
COc1ccc(-n2c(=S)[nH]c3ccccc32)cc1	?	16	11	32	-3	-5
CC(=O)CC1N(S(=O)(=O)c2ccc(C)cc2)c2ccccc2N1S(=O)(=O)c1ccc(C)cc1	nt	8	2	nt	nt	nt
O=C(O)c1ccc(COc2ccc3c4c(c(=O)oc3c2)CCC4)o1	9	1	-8	16	0	8.5*
CCO[C@@H]1OC(C(=O)O)=C[C@H](c2csc3ccccc23)[C@H]1CCCO	9	5	1	35	-3	-1
O=C(Nc1ccc2c(c1)OCCO2)C1CCN(C(=O)c2ccc([N+](=O)[O-])cc2)CC1	-7	-3	-16	66*	-1	1
CS/C(=N\S(=O)(=O)c1ccccc1)c1ccccc1	14	2	-12	-5	-2	0
CC(=O)c1ccc(C(=O)Nc2ccc3c(c2)C(=O)NC3=O)cc1	17	2	-9	-32	6.1*	0
C=CCN=C1NC(c2ccccc2C(F)(F)F)C(C(=O)OC)=C(C)N1Cc1ccccc1C(F)(F)F (stereo unspecified)	nt	6	0	nt	nt	nt
O=C(C(O)c1ccccc1)N1CCN(S(=O)(=O)c2ccc(C(F)(F)F)cc2)CC1 (stereo unspecified)	nt	-4	3	nt	nt	nt
COc1ccc(-c2cnc(SCC(=O)Nc3ccc4c(c3)OCO4)n2Cc2ccco2)cc1	-16	0	6	102*	-3	-2
Cc1ccc(C(=O)N/C(=C\c2ccco2)C(=O)NCCCn2ccnc2)cc1C	45	-2	-10	36	9.7*	3
CCc1c(C)c2cc(Cl)c(O)c(CN(CC)CC)c2oc1=O	-5	21	-2	24	8.8*	-2
O=C(C[C@H]1C(=O)N(CCc2ccccc2)C[C@@H]1c1ccccc1)Nc1ccccc1	nt	-5	-1	nt	nt	nt
Fc1ccc(C2=Nn3c(Cc4ccccc4F)nnc3SC2)cc1	-1	7	7	62*	-1	-2
CCOC(=O)C1CSCCS(=O)(=O)N1Cc1ccc(F)cc1F (stereo unspecified)	nt	10	-1	nt	nt	nt
CC(C)N(C(=O)COC(=O)c1ccc(Cl)nc1)C(C)C	0	6	-3	32	0	2
COc1ccc(CCNC(=O)c2cc3c(=O)n(C)c4ccccc4c3n2C)cc1OC	-3	7	3	28	-3	-1
C=C1[C@@H](CCO)N(S(=O)C(C)(C)C)C[C@@H]1C (stereo partly specified)	nt	5	-7	nt	nt	nt
